19 compounds from ChEMBL document CHEMBL4811233, “Synthesis, Structure-Activity Relationships, and Antiviral Activity of Allosteric Inhibitors of Flavivirus NS2B-NS3 Protease” (J Med Chem, 2021) can be followed below.

Calls of active or inactive are those of the source. The calls are words filed in the database; no cut-off is given here.

Series [1] concerns the target Genome polyprotein (dengue virus type 2, UniProt P29990). Kind of series: Inhibition Dengue serotype-2 NS3B/NS3 protease using 7-amino-4-methylcoumarin as substrate by fluorescence assay.
In series [2] the target is Genome polyprotein (West Nile virus, UniProt P06935). Kind of series: Inhibition West Nile virus NS3B/NS3 protease using 7-amino-4-methylcoumarin as substrate by fluorescence assay.
Genome polyprotein (West Nile virus, UniProt P06935), sequence (P06935 1371-1501 limits assumed): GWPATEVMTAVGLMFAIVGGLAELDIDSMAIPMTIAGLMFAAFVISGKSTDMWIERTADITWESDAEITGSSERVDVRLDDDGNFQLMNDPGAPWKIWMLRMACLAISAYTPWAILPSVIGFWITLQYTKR
Genome polyprotein (West Nile virus, UniProt P06935), sequence (P06935 1502-2120 limits assumed): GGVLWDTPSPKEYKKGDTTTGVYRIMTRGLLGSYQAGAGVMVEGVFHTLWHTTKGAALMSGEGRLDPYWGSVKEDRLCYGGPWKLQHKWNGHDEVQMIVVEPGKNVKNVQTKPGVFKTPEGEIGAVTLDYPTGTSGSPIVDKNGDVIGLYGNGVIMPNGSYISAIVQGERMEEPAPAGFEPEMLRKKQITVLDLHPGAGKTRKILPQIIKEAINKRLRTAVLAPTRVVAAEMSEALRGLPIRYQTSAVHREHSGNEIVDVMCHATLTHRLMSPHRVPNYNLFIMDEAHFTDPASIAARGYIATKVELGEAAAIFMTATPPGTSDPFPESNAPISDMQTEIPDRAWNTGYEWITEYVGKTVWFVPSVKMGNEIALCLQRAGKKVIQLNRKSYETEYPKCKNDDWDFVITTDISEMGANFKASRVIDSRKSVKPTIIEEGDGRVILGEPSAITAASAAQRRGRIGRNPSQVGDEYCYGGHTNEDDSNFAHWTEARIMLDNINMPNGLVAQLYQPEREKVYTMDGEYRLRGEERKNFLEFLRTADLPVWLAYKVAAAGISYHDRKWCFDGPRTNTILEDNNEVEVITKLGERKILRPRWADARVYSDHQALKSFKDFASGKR
Series [3] concerns Zika virus. Kind of series: Antiviral activity against Zika virus infected in human U87 cells assessed as reduction in infectious virus in supernatant by measuring infection of Vero cells preincubated with viral infected […] cells for 48 hrs and measured following infection of supernatants with Vero cells for 7 days by microscopy. The class given is functional. The settings on record: U-87 MG. A digest of the protocol:
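U87 cells (2×10^4/well, DMEM with 2% FBS monolayer) infected with ZIKV FLR strain (passage-3 stock) at MOI 0.01 for 1 h, then washed. Compound added in triplicate for 48 h at 37 °C. Supernatant half-log dilutions are titrated on Vero cells in quadruplicate for 7 days, with CPE read by microscopy plus MTT. EC68 is the half-log TCID50 reduction versus control; ≥2 independent experiments.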

Series [4] relates to Zika virus. Kind of series: Antiviral activity against Zika Serotype 2 infected mouse model assessed as inhibition of viral load in plasma at 30 mg/kg treated for 3 days. The class given is functional. As to conditions: 72 h, time 3 day.
Series [5] relates to Zika virus. Kind of series: Antiviral activity against Zika Serotype 2 infected mouse model assessed as inhibition of viral load in brain at 30 mg/kg treated for 3 days. The class given is functional. The settings on record: 72 h, time 3 day.
The next series addresses Nonstructural protein 3 (Zika virus, UniProt A0A024AXB9). Kind of series: Inhibition Zika virus NS2B (47 to 95 residues)/NS3 (1 to 170 residues) protease expressed in Escherichia coli BL21 using 7-amino-4-methylcoumarin as substrate by fluorescence assay. A digest of the protocol:
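Single-chain NS2B(47–95)–Gly4-Ser-Gly4–NS3(1–170) enzyme at 1 nM in 20 mM HEPES pH 7.3 with 0.05% Triton X-100. Compound (1 nM–10 µM, triplicate) is preincubated 10 min before adding Bz-Nle-Lys-Lys-Arg-AMC at 20 µM. Fluorescence (Ex 360/Em 460 nm) is read every 30 s. IC50 comes from dose-response fitting of initial velocities, 3 independent experiments with SD.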

For a further series, the system named is U-87 MG. Kind of series: Cytotoxicity against human U87 cells assessed as inhibition of proliferation at 10 uM by MTT assay. Type of series: cell-based. The settings on record: u-87mg atcc. On the technique in general: Formazan colour is commonly taken as a measure of viable cells.
Another series has as its system Vero. Kind of series: Cytotoxicity against African green monkey Vero cells assessed as inhibition of proliferation at 10 uM by MTT assay. Type of series: cell-based. As to conditions: chlorocebus sabaeus.
Series [6] relates to Zika virus. Kind of series: Antiviral activity against Zika virus infected in human U87 cells assessed as inhibition of viral replication at 10 uM. Type of series: functional, organism-based.

Genome polyprotein (dengue virus type 2, UniProt P29990), sequence (P29990 1346-1475 limits assumed): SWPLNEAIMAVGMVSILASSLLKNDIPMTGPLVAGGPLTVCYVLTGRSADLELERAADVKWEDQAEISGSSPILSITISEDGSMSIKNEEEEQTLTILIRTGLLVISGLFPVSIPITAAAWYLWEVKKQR
Genome polyprotein (dengue virus type 2, UniProt P29990), sequence (P29990 1476-2093 limits assumed): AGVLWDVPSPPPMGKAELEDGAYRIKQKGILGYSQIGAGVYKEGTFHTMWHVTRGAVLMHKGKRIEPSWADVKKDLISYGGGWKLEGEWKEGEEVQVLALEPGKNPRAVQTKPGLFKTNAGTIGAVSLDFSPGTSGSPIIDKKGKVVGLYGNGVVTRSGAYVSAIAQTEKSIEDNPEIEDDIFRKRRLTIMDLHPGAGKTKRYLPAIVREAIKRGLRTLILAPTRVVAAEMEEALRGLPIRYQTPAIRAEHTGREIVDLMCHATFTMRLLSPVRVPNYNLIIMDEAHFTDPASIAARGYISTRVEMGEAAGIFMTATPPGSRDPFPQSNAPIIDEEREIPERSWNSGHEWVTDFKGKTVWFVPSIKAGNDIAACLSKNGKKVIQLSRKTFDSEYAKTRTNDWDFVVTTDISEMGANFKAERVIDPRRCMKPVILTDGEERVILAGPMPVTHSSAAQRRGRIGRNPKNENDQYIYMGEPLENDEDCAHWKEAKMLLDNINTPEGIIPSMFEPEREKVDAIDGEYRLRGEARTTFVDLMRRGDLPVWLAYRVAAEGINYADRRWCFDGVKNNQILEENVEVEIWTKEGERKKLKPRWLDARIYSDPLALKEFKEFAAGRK
Nonstructural protein 3, sequence (A0A024AXB9 whole entry, the tested form may be a part): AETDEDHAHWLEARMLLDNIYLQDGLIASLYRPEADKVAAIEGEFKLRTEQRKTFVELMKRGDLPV

Regarding `NCc1ccc(-c2ncc(OCC3CCNCC3)nc2-c2ccc(-c3ccoc3)cc2)cc1`, the IC50 (as a rule, the midpoint of a concentration-inhibition curve) turned out to be 590 nM against Genome polyprotein [1] and 780 nM at Genome polyprotein [2]. Moreover, the EC68 with Zika virus [3] came out at 0.3 µM. The inhibition in vivo – broadly, the relative decrease from the control value, in per cent – at 30 mg/kg was found to be 96% in the series with Zika virus [4] and 98% in the series on Zika virus [5].
Turning to `c1cc(-c2ccc(-c3ncc(OCC4CCNCC4)nc3-c3ccc(-c4ccsc4)cc3)cc2)cs1`, the IC50 at Genome polyprotein [1] came out at 3600 nM; against Nonstructural protein 3, 1400 nM; against Genome polyprotein [2], 6600 nM.
Regarding `NCc1ccc(-c2ncc(OCC3CCNCC3)nc2-c2ccc(C3CCOCC3)nc2)cc1`, inhibition against Nonstructural protein 3 was half-maximal at 1000 nM (IC50). Further, in the series on Zika virus [3], the EC68 came to 3 µM. Besides, the Activity result in the series on U-87 MG and with Vero was “Non-Toxic” throughout.
Regarding `NCc1ccc(-c2ncc(OCC3CCNCC3)nc2-c2ccc3[nH]ccc3c2)cc1`, the concentration for half-maximal inhibition (IC50) is 640 nM against Genome polyprotein [1] and 930 nM against Genome polyprotein [2]. For the same compound, the EC68 in the series with Zika virus [3] was 2.5 µM.
Turning to `NCc1ccc(-c2ncc(OCC3CCNCC3)nc2-c2ccc(Oc3ccccc3)cc2)cc1`, the IC50 on Genome polyprotein [1] was > 50000 nM; on Nonstructural protein 3, 32600 nM; at Genome polyprotein [2], > 50000 nM.
As to `NCc1ccc(-c2ncc(OCC3CCNCC3)nc2-c2ccc(C3CCOCC3)cc2)cc1`, the IC50 stood at 2400 nM at Genome polyprotein [1], 130 nM against Nonstructural protein 3 and 820 nM against Genome polyprotein [2]. Besides, in the series with Zika virus [3], the EC68 came out at 0.6 µM. In addition, the Activity entry in the series with U-87 MG and in the series with Vero was “Non-Toxic” throughout.
For `Brc1ccc(-c2ncc(OCC3CCNCC3)nc2-c2ccc(Br)cc2)cc1`, the figures for the IC50 against Genome polyprotein [1], against Nonstructural protein 3 and against Genome polyprotein [2] were 35000 nM, 21700 nM and > 50000 nM, respectively. In addition, the EC68 in the series on Zika virus [3] is > 10 µM.
Regarding `NCc1ccc(-c2ncc(NCC3CCNCC3)nc2-c2ccc(-c3ccoc3)cc2)cc1`, the IC50 on Genome polyprotein [1] worked out at 290 nM; on Nonstructural protein 3, 400 nM; on Genome polyprotein [2], 510 nM. Moreover, the EC68 with Zika virus [3] was 1.2 µM.
Turning to `CNCc1ccc(-c2ncc(OCC3CCNCC3)nc2-c2ccc(-c3ccoc3)cc2)cc1`, the values for the IC50 against Genome polyprotein [1] and against Genome polyprotein [2] were 730 nM and 870 nM, respectively. Moreover, the EC68 in the series with Zika virus [3] came out at 1.2 µM.
In turn, `NCc1ccc(-c2nc(OCC3CCNCC3)cnc2-c2ccc(-c3ccoc3)cc2)cc1` gave an IC50 against Nonstructural protein 3 of 680 nM. In addition, the EC68 in the series with Zika virus [3] is 1.2 µM.
`ONCc1ccc(-c2ncc(OCCC3CCNCC3)nc2-c2ccc(CNO)cc2)cc1`: the IC50 against Genome polyprotein [1] was 3800 nM; against Nonstructural protein 3, 1600 nM; against Genome polyprotein [2] it was 3200 nM.
`CC(Oc1cnc(-c2ccc(CN)cc2)c(-c2ccc(-c3ccoc3)cc2)n1)C1CCNCC1` (racemic): at Nonstructural protein 3, it took 240 nM to reach half-maximal inhibition (IC50). The EC68 with Zika virus [3] amounted to 1.2 µM.
With `Cc1cc(CN)ccc1-c1ncc(OCC2CCNCC2)nc1-c1ccc(CN)cc1C`, the IC50 on Genome polyprotein [1] was 6300 nM; on Nonstructural protein 3, 2100 nM; on Genome polyprotein [2], 3600 nM.
For the compound `CC(C)(C)c1ccc(-c2ncc(OCC3CCNCC3)nc2-c2ccc(C(C)(C)C)cc2)cc1`, the results for the IC50 at Genome polyprotein [1], against Nonstructural protein 3 and at Genome polyprotein [2] were 8400 nM, 3100 nM and 9500 nM, respectively. Also, in the series on Zika virus [3], the EC68 came out at 5 µM.
The matching figures for `NCc1ccc(-c2ccc(NCC3CCNCC3)nc2-c2ccc(-c3ccoc3)cc2)cc1`: 860 nM, 790 nM, 1300 nM and 1.2 µM.
In the case of `NCc1ccc(-c2ncc(OCC3CCNCC3)nc2-c2ccc(-c3cn[nH]c3)cc2)cc1`, the IC50 against Genome polyprotein [1] came to 210 nM; against Nonstructural protein 3, 760 nM. Further, the EC68 with Zika virus [3] came to 2.5 µM.
For `CC(C)(C)C(=O)OCc1ccc(-c2ncc(OCC3CCNCC3)nc2-c2ccc(COC(=O)C(C)(C)C)cc2)cc1`, the IC50 was found to be 13400 nM on Genome polyprotein [1], 9800 nM on Nonstructural protein 3 and 20000 nM against Genome polyprotein [2].
In the case of `NCc1ccc(-c2ncc(OCC3CCNCC3)nc2-c2ccc(O)cc2)cc1`, the EC68 in the series on Zika virus [3] is > 10 µM. In addition, the inhibition result in the series on Zika virus [6] is “inactive”.
On to `NC(=O)c1ccc(-c2ncc(OCC3CCNCC3)nc2-c2ccc(-c3ccoc3)cc2)cc1`, for which the IC50 at Genome polyprotein [1] was determined as 980 nM; against Nonstructural protein 3, 1100 nM; against Genome polyprotein [2] it was 1340 nM. Besides, in the series on Zika virus [3], the EC68 is 2.5 µM.
